Laboratory results from ChEMBL document CHEMBL1123266, “Antibacterial activity of phosphono dipeptides related to alafosfalin” (J Med Chem, 1986).
In brackets after ≈: the same amount, converted by molar mass.

What was measured:
Klebsiella aerogenes [1] = assay: Concentration (IC50) to inhibit the growth of Klebsiella aerogenes.; type: functional, organism-based
How it was run: (§1)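 Broth dilution in a defined liquid peptide medium lacking antagonists of small peptide mimetics. Inocula were overnight cultures grown in this medium at 37 °C and diluted to about 4 × 10^6 cfu/mL. Compound was tested as a doubling dilution series, final 0.065–512 μg/mL, incubated overnight at 37 °C. Turbidity was read, and IC50 is the concentration reducing 24-h growth to 50% of control.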

Bacillus subtilis [2] = assay: Minimum inhibitory concentration (MIC) to control the growth of Bacillus subtilis strain PCM 1949.; type: functional
How it was run: (§2)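 Doubling dilutions of compound were made in a defined liquid peptide medium free of peptide-mimetic antagonists, final 0.065–512 μg/mL. The inoculum was an overnight 37 °C culture diluted to about 4 × 10^6 cfu/mL, incubated overnight at 37 °C. Non-turbid samples were subcultured (0.1 mL) onto solid peptide-medium agar and incubated overnight at 37 °C to assign MIC.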

Escherichia coli [3] = assay: Compound was evaluated for its minimum inhibitory concentration (MIC) to control the growth of Escherichia coli strain PCM 2057.; type: functional; how it was run: as §2
Klebsiella aerogenes [4] = assay: Minimum inhibitory concentration (MIC) to control the growth of Klebsiella aerogenes strain PCM 2063; type: functional; how it was run: as §2
Bacillus subtilis [5] = assay: Concentration (IC50) to inhibit the growth of Bacillus subtilis; type: functional, organism-based; how it was run: as §1
Staphylococcus aureus [6] = assay: Concentration (IC50) to inhibit the growth of Staphylococcus aureus.; type: functional, organism-based; how it was run: as §1
Enterococcus faecalis [7] = assay: Minimum inhibitory concentration (MIC) to control the growth of Streptococcus faecalis strain PCM 896; type: functional; how it was run: as §2
Serratia marcescens [8] = assay: Concentration (IC50) to inhibit the growth of Serratia marcescens.; type: functional, organism-based; how it was run: as §1
Escherichia coli [9] = assay: Concentration (IC50) to inhibit the growth of Escherichia coli.; type: functional, organism-based; how it was run: as §1
Enterococcus faecalis [10] = assay: Concentration (IC50) to inhibit the growth of Streptococcus faecalis.; type: functional, organism-based; how it was run: as §1
Serratia marcescens [11] = assay: Minimum inhibitory concentration (MIC) to control the growth of Serratia marcescens strain PCM 549.; type: functional; how it was run: as §2
Staphylococcus aureus [12] = assay: Minimum inhibitory concentration (MIC) to control the growth of Staphylococcus aureus strain PCM 2054.; type: functional; how it was run: as §2
Escherichia coli [13] = assay: Minimum inhibitory concentration (MIC) to control the growth of Escherichia coli strain PCM 2057; type: functional; how it was run: as §2
Serratia marcescens [14] = assay: Compound was evaluated for its minimum inhibitory concentration (MIC) to control the growth of Serratia marcescens strain PCM 549.; type: functional; how it was run: as §2
Staphylococcus aureus [15] = assay: Compound was evaluated for its minimum inhibitory concentration (MIC) to control the growth of Staphylococcus aureus strain PCM 2054.; type: functional; how it was run: as §2
Bacillus subtilis [16] = assay: Compound was evaluated for its minimum inhibitory concentration (MIC) to control the growth of Bacillus subtilis strain PCM 1949.; type: functional; how it was run: as §2
Staphylococcus aureus [17] = assay: Compound was evaluated for its concentration (IC50) to inhibit the growth of Staphylococcus aureus.; type: functional, organism-based; how it was run: as §1
Serratia marcescens [18] = assay: Compound was evaluated for its concentration (IC50) to inhibit the growth of Serratia marcescens.; type: functional, organism-based; how it was run: as §1

Compound	MIC (Bacillus subtilis [2]) [µg/mL]	MIC (Escherichia coli [3]) [µg/mL]	MIC (Klebsiella aerogenes [4]) [µg/mL]	MIC (Enterococcus faecalis [7]) [µg/mL]	MIC (Serratia marcescens [11]) [µg/mL]	MIC (Staphylococcus aureus [12]) [µg/mL]	MIC (Escherichia coli [13]) [µg/mL]	MIC (Serratia marcescens [14]) [µg/mL]	MIC (Staphylococcus aureus [15]) [µg/mL]	MIC (Bacillus subtilis [16]) [µg/mL]	IC50 (Klebsiella aerogenes [1]) [µg/mL]	IC50 (Bacillus subtilis [5]) [µg/mL]	IC50 (Staphylococcus aureus [6]) [µg/mL]	IC50 (Serratia marcescens [8]) [µg/mL]	IC50 (Escherichia coli [9]) [µg/mL]	IC50 (Enterococcus faecalis [10]) [µg/mL]	IC50 (Staphylococcus aureus [17]) [µg/mL]	IC50 (Serratia marcescens [18]) [µg/mL]
CC(C)CC(N)C(=O)NC(C12CC3CC(CC(C3)C1)C2)P(=O)(O)O (stereo not given)	> 512	–	> 512	> 512	> 512	> 512	> 512	–	–	–	> 512	> 512	> 512	> 512	> 512	> 512	–	–
CC(=O)OCC(NC(=O)C(N)CC(C)C)P(=O)(O)O (stereo not given)	> 512	–	> 512	> 512	> 512	> 512	> 512	–	–	–	> 512	1.4 (≈ 4.73 µM)	> 512	> 512	> 512	0.065 (≈ 0.219 µM)	–	–
CC(C)CC(N)C(=O)NC(C1CCCC1)P(=O)(O)O (stereo not given)	> 512	–	> 512	> 512	128 (≈ 438 µM)	> 512	> 512	–	–	–	> 512	435 (≈ 1490 µM)	6 (≈ 20.5 µM)	64 (≈ 219 µM)	> 512	> 512	–	–
CC(C)CC(N)C(=O)NC(Cc1ccccc1)P(=O)(O)O (stereo not given)	> 512	–	> 512	> 512	> 512	> 512	> 512	–	–	–	> 512	0.065 (≈ 0.207 µM)	0.6 (≈ 1.91 µM)	> 512	> 512	> 512	–	–
CC(=O)OCC(NC(=O)C(C)N)P(=O)(O)O (stereo not given)	> 512	–	> 512	> 512	> 512	> 512	> 512	–	–	–	96 (≈ 378 µM)	> 512	0.065 (≈ 0.256 µM)	> 512	> 512	512 (≈ 2010 µM)	–	–
CC(C)CC(N)C(=O)NC(C(C)(C)C)P(=O)(O)O (stereo not given)	> 512	–	> 512	> 512	> 512	> 512	> 512	–	–	–	> 512	> 512	> 512	> 512	> 512	> 512	–	–
CC(C)CC(N)C(=O)NC(C1CCCCC1)P(=O)(O)O (stereo not given)	> 512	–	> 512	> 512	> 512	> 512	> 512	–	–	–	> 512	> 512	> 512	> 512	> 512	> 512	–	–
CC(N)C(=O)NC(C1CC1)P(=O)(O)O (stereo not given)	> 512	–	> 512	> 512	> 512	> 512	> 512	–	–	–	> 512	> 512	> 512	> 512	> 512	> 512	–	–
CC(N)C(=O)NC1(P(=O)(O)O)CCCCC1 (stereo not given)	> 512	–	> 512	> 512	> 512	> 512	> 512	–	–	–	> 512	> 512	> 512	> 512	> 512	> 512	–	–
CC(C)CC(N)C(=O)NC(C1CCC1)P(=O)(O)O (stereo not given)	> 512	–	> 512	> 512	> 512	> 512	> 512	–	–	–	> 512	> 512	> 512	–	> 512	230 (≈ 826 µM)	–	> 512

More lines, main results first:

MIC (Bacillus subtilis [2]) [µg/mL]	MIC (Escherichia coli [3]) [µg/mL]	MIC (Klebsiella aerogenes [4]) [µg/mL]	MIC (Enterococcus faecalis [7]) [µg/mL]	MIC (Serratia marcescens [11]) [µg/mL]	MIC (Staphylococcus aureus [12]) [µg/mL]	MIC (Escherichia coli [13]) [µg/mL]	MIC (Serratia marcescens [14]) [µg/mL]	MIC (Staphylococcus aureus [15]) [µg/mL]	MIC (Bacillus subtilis [16]) [µg/mL]	Compound	IC50 (Klebsiella aerogenes [1]) [µg/mL]	IC50 (Bacillus subtilis [5]) [µg/mL]	IC50 (Staphylococcus aureus [6]) [µg/mL]	IC50 (Serratia marcescens [8]) [µg/mL]	IC50 (Escherichia coli [9]) [µg/mL]	IC50 (Enterococcus faecalis [10]) [µg/mL]	IC50 (Staphylococcus aureus [17]) [µg/mL]	IC50 (Serratia marcescens [18]) [µg/mL]
> 512	8 (≈ 40.8 µM)	> 512	> 512	64 (≈ 326 µM)	> 512	–	–	–	–	CC(N)C(=O)NC(C)P(=O)(O)O (stereo not given)	64 (≈ 326 µM)	512 (≈ 2610 µM)	58 (≈ 296 µM)	0.6 (≈ 3.06 µM)	0.22 (≈ 1.12 µM)	30 (≈ 153 µM)	–	–
> 512	–	> 512	> 512	–	128 (≈ 484 µM)	> 512	> 512	–	–	CC(C)CC(N)C(=O)NC(C1CC1)P(=O)(O)O (stereo not given)	> 512	> 512	83 (≈ 314 µM)	> 512	> 512	> 512	–	–
–	–	> 512	> 512	–	–	> 512	> 512	> 512	> 512	CC(N)C(=O)NC(Cc1ccccc1)P(=O)(O)O (stereo not given)	> 512	6.8 (≈ 25 µM)	–	14 (≈ 51.4 µM)	> 512	> 512	333 (≈ 1220 µM)	–
512 (≈ 1920 µM)	–	> 512	> 512	> 512	> 512	> 512	–	–	–	CC(C)CC(N)C(=O)NC(C(C)C)P(=O)(O)O (stereo not given)	0.065 (≈ 0.244 µM)	179 (≈ 672 µM)	32 (≈ 120 µM)	> 512	282 (≈ 1060 µM)	410 (≈ 1540 µM)	–	–
128 (≈ 432 µM)	–	128 (≈ 432 µM)	> 512	> 512	> 512	128 (≈ 432 µM)	–	–	–	CC(C)CC(N)C(=O)NC(CCC(=O)O)P(=O)(O)O (stereo not given)	22 (≈ 74.3 µM)	14 (≈ 47.3 µM)	128 (≈ 432 µM)	16 (≈ 54 µM)	18 (≈ 60.8 µM)	32 (≈ 108 µM)	–	–
> 512	–	> 512	> 512	> 512	> 512	> 512	–	–	–	CC(C)CC(N)C(=O)NC1(P(=O)(O)O)CCCCC1 (stereo not given)	> 512	5.6 (≈ 19.2 µM)	0.065 (≈ 0.222 µM)	> 512	> 512	> 512	–	–
> 512	–	> 512	> 512	> 512	> 512	> 512	–	–	–	CC(N)C(=O)NC(C1CCCCC1)P(=O)(O)O (stereo not given)	> 512	> 512	256 (≈ 969 µM)	> 512	> 512	> 512	–	–
> 512	–	> 512	> 512	> 512	> 512	> 512	–	–	–	CC(N)C(=O)NC(C1CCC1)P(=O)(O)O (stereo not given)	> 512	> 512	> 512	> 512	> 512	> 512	–	–
> 512	–	256 (≈ 969 µM)	> 512	512 (≈ 1940 µM)	64 (≈ 242 µM)	128 (≈ 484 µM)	–	–	–	CC(C)CC(N)C(=O)N1CCCC1P(=O)(O)O (stereo not given)	154 (≈ 583 µM)	> 512	35 (≈ 132 µM)	83 (≈ 314 µM)	70 (≈ 265 µM)	42 (≈ 159 µM)	–	–
16 (≈ 62.9 µM)	–	128 (≈ 504 µM)	> 512	> 512	256 (≈ 1010 µM)	64 (≈ 252 µM)	–	–	–	CC(N)C(=O)NC(CCC(=O)O)P(=O)(O)O (stereo not given)	4.8 (≈ 18.9 µM)	14 (≈ 55.1 µM)	1.8 (≈ 7.08 µM)	0.065 (≈ 0.256 µM)	5.6 (≈ 22 µM)	32 (≈ 126 µM)	–	–
